Assay results pooled from the literature.
Each line is one published result; the experiments were not run side by side.
Effect on: cell growth or viability

SMILES | cell line | assay | setting | IC50 [µM]
COc1cc(-c2ncn(/C=C\C(=O)OC(C)C)n2)cc(C(F)(F)F)c1 | OCI-AML-3 |  | 72 h | 0.112
Cc1cc(Oc2ccc(NC(=O)c3sc(-c4ccccc4)nc3C)cc2F)c2nncn2n1 | L02 | MTT |  | > 50
Cc1c(OCC(F)(F)F)ccnc1COc1ccc(NC(=O)Nc2ccc(Cl)cc2)cc1 | L02 | MTT | 72 h | > 100
CCn1c(=O)c(-c2ccc(-c3cncs3)cc2Cl)cc2cnc(Nc3ccc(N4CCN(C)CC4)cc3)nc21 | PANC-1 | MTT | 24 h | 14.1
Cc1cc(Oc2ccc(NC(=O)c3sc(-c4ccccc4)nc3C)cc2F)n2ncnc2n1 | L02 | MTT |  | > 50
COc1ccnc(COc2ccc(NC(=O)Nc3cc(F)cc(F)c3)cc2)c1OC | L02 | MTT | 72 h | > 100
CO[C@H]1/C=C\C=C(/C)C(=O)NC2=CC(=O)C(NCCN(C)C)=C(C[C@@H](C)C[C@H](OC)[C@H](O)[C@@H](C)/C=C(\C)[C@@H]1OC(N)=O)C2=O | ARPE-19 | MTT |  | 0.15
O=c1[nH]cc(F)c(=O)[nH]1 | human Lymphocyte |  | 72 h | 18
Cc1ccc(S(=O)(=O)OCC(=O)Nc2ccc(C(=O)O)c(O)c2)cc1 | OCI-AML2 |  |  | 112
Cc1ccc2c(Br)cc(Br)c(O)c2n1 | L02 | MTT | 48 h | > 100
C=C(C)C(=O)Nc1ccc(-c2c(-c3ccc(Oc4nccc(C)n4)c(F)c3)c3c(N)ncnc3n2C)cc1 | Li-7 | ATP luminescence | 96 h | > 10
Cc1c(OCC(F)(F)F)ccnc1COc1ccc(NC(=O)Nc2cc(F)cc(F)c2)cc1 | L02 | MTT | 72 h | > 100
CCOc1cc(OCC)cc(C(=O)O[C@@H]2CN3Cc4c(cc5c(c4OC)OCO5)[C@@]24C=C[C@H](OC)C[C@@H]34)c1 | PANC-1 | WST-1 |  | 8.3
Cc1cc(Oc2ccc(NC(=O)c3sc(-c4cccnc4)nc3C)cc2)n2ncnc2n1 | L02 | MTT |  | > 50
N[C@@H](CC(=O)N1CCN(C(c2ccc(F)cc2)c2ccc(F)cc2)CC1)C(=O)N1Cc2ccccc2C1 | OCI-AML2 | ATP luminescence | 48 h | 1.41
Oc1ccc(Nc2nc(-c3ccc(Cl)cc3)cs2)cc1 | WM-115 | MTS | 24 h | 38.9
C#CCSc1nc(Sc2nnnn2-c2ccccc2)c2nnn(Cc3ccc(OC)cc3)c2n1 | OCI-AML-3 | MTS | 6 days | 4.72
Cc1cc(Oc2ccc(NC(=O)c3sc(-c4ccccc4)nc3C)cc2)c2nncn2n1 | L02 | MTT |  | > 50

SMILES | cell line | assay | setting | IC50 [µM]
O=C(O)/C=C/c1ccc(O)cc1 | PANC-1 | MTT |  | > 50
c1ccc(-c2ccccn2)nc1 | L02 | MTT | 48 h | > 50
Cc1cc(Oc2ccc(NC(=O)c3cnn(-c4ccc(Cl)cc4)c3C(F)(F)F)cc2F)n2ncnc2n1 | L02 | MTT |  | > 50
COc1ccnc(COc2ccc(NC(=O)Nc3ccc(Cl)cc3)cc2)c1OC | L02 | MTT | 72 h | > 100
O=C(N/N=C/c1c(O)ccc2ccccc12)c1cc(-c2ccc3ccccc3c2)n[nH]1 | WM-115 | MTS | 48 h | 5.6
CC[C@@H](C)[C@H](N)C(=O)N1Cc2ccccc2C1 | OCI-AML2 | ATP luminescence |  | 0.3
Oc1c(I)cc(Cl)c2cccnc12 | L02 | MTT | 48 h | 79
Cc1cc(Oc2ccc(NC(=O)c3cc(-c4cccs4)no3)cc2F)n2ncnc2n1 | L02 | MTT |  | > 50
COc1c(C)cnc(COc2ccc(NC(=O)Nc3cc(F)cc(F)c3)cc2)c1C | L02 | MTT | 72 h | > 100
CCN1CCN(c2ccc(Nc3cc(N(C)C(=O)Nc4c(Cl)c(OC)cc(OC)c4Cl)ncn3)cc2)CC1 | Li-7 | ATP luminescence | 96 h | > 1
COCCCOc1ccnc(COc2ccc(NC(=O)Nc3cccc(C(F)(F)F)c3)cc2)c1C | L02 | MTT | 72 h | > 100
CO[C@H]1/C=C\C=C(/C)C(=O)NC2=C(c3ccccc3)C(=O)C(NCCN(C)C)=C(C[C@@H](C)C[C@H](OC)[C@H](O)[C@@H](C)/C=C(\C)[C@@H]1OC(N)=O)C2=O | ARPE-19 | MTT |  | 8.2
CC(=O)c1cccc(/N=N/c2cc(/C=C/C(=O)O)ccc2O)c1 | PANC-1 | MTT |  | > 50
COc1c(C)cnc(COc2ccc(NC(=O)Nc3ccc(Cl)c(C(F)(F)F)c3)cc2)c1C | L02 | MTT | 72 h | > 100
COc1cc2nccc(Oc3ccc(NC(=O)C4(C(=O)Nc5ccc(F)cc5)CC4)cc3)c2cc1OC | OCI-AML-3 | trypan blue | 72 h | > 9
COc1c(C)cnc(COc2ccc(NC(=O)Nc3ccc(Cl)cc3)cc2)c1C | L02 | MTT | 72 h | > 100
Nc1nc(Nc2ccc3c(c2)CC[C@@H](N2CCCC2)CC3)nn1-c1cc2c(nn1)-c1ccccc1CCC2 | OCI-AML-3 | trypan blue | 72 h | 2.9
